pEC50: −log10 of the molar value. Calls of active or inactive are those of the source. The rule behind the calls is not given here. Where a SMILES comes first, the peptide text is derived from it. [ ]: non-standard residue; d: D form. aThr = C[C@H](O)[C@H](N)C(=O)O
Tests used:
[1] = tested on: Human immunodeficiency virus 1; experiment: Antiviral activity against HIV1 3B infected in human CEM-SS cells assessed as inhibition of viral replication after 6 days by XTT assay; assay type: functional, organism-based; details: Human immunodeficiency virus 1, 3B, CEM-SS, 144 h
How it was run: (§1)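 Peptides were added in triplicate at six serial concentrations, 0.32–100 μg/ml. Cultures were held at 37°C, 5% CO2 for 6 days, then stained with XTT. EC50 (virus inhibition) and TC50 (cell viability) were derived from the XTT read-out, and TI was taken from these.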

[2] = Cytotoxicity against human CEM-SS cells infected with HIV1 3B after 6 days by XTT assay; assay type: cell-based; details: read-out: TC50
[3] = Therapeutic index, ratio of TC50 for human CEM-SS cells infected with HIV1 3B to EC50 for HIV1 3B infected in human CEM-SS cells; assay type: cell-based; details: read-out: TI
How it was run: as §1, with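 “CEM-SS cells (2.5 × 10^3/well) in RPMI 1640 with 10% heat-inactivated FBS were infected with HIV-1 IIIB (MOI 0.0005–0.001). Peptides” for “Peptides”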

[4] = tested on: Escherichia coli; experiment: Antibacterial activity against Escherichia coli K-12; assay type: functional, organism-based

| Compound | pEC50 [1] | CC50 at 144 h [2] | selectivity ratio [3] | Activity [4] |
| --- | --- | --- | --- | --- |
| CC[C@H](C)[C@H](NC(=O)[C@H](CC(C)C)NC(=O)[C@@H]1CCCN1C(=O)[C@H](Cc1ccccc1)NC(=O)[C@H](CC(C)C)NC(=O)[C@@H](N)Cc1ccccc1)C(=O)N[C@H](C(=O)N[C@@H](CO)C(=O)N[C@@H](Cc1ccccc1)C(=O)N[C@@H](CC(C)C)C(=O)N[C@@H](CO)C(=O)N[C@@H](CCCCN)C(=O)N[C@H](C(=O)N[C@@H](CC(C)C)C(=O)O)C(C)C)[C@H](C)O | 4.78 | 34.6 µM | 2.07 | – |
| CC[C@H](C)[C@H](NC(=O)[C@H](CCCCN)NC(=O)[C@H](CCC(=O)O)NC(=O)[C@H](CCCCN)NC(=O)[C@H](CO)NC(=O)[C@H](CCCCN)NC(=O)[C@H](CCCNC(=N)N)NC(=O)[C@H](Cc1ccccc1)NC(=O)[C@H](Cc1ccccc1)NC(=O)[C@H](CC(=O)O)NC(=O)CNC(=O)[C@H](CC(C)C)NC(=O)[C@@H](N)CC(C)C)C(=O)NCC(=O)N[C@@H](CCCCN)C(=O)N[C@@H](CCC(=O)O)C(=O)N[C@@H](Cc1ccccc1)C(=O)N[C@@H](CCCCN)C(=O)N[C@@H](CCCNC(=N)N)C(=O)N[C@H](C(=O)N[C@H](C(=O)N[C@@H](CCC(N)=O)C(=O)N[C@@H](CCCNC(=N)N)C(=O)N[C@H](C(=O)N[C@@H](CCCCN)C(=O)N[C@@H](CC(=O)O)C(=O)N[C@@H](Cc1ccccc1)C(=O)N[C@@H](CC(C)C)C(=O)N[C@@H](CCCNC(=N)N)C(=O)N[C@@H](CC(N)=O)C(=O)N[C@@H](CC(C)C)C(=O)N[C@H](C(=O)N1CCC[C@H]1C(=O)N[C@@H](CCCNC(=N)N)C(=O)N[C@H](C(=O)N[C@@H](CCC(=O)O)C(=O)N[C@@H](CO)C(=O)O)[C@@H](C)O)C(C)C)[C@@H](C)CC)C(C)C)[C@@H](C)CC | – | – | – | inactive |
| CC[C@H](C)[C@H](NC(=O)[C@H](CC(C)C)NC(=O)[C@H](C)NC(=O)[C@@H]1CCCN1C(=O)[C@H](CCCNC(=N)N)NC(=O)[C@@H](N)Cc1ccccc1)C(=O)N[C@H](C(=O)N[C@@H](CCCNC(=N)N)C(=O)N[C@H](C(=O)N[C@@H](CCCCN)C(=O)NCC(=O)N[C@H](C(=O)N[C@@H](CCCNC(=N)N)C(=O)N[C@@H](CC(C)C)C(=O)O)[C@H](C)O)[C@H](C)O)C(C)C [Hyposin-5] (H-FRPALIVR[aThr]KG[aThr]RL-OH) | < 4.21 | > 61.4 µM | – | – |
| CC[C@H](C)[C@H](NC(=O)[C@@H]1CCCN1C(=O)[C@H](Cc1cnc[nH]1)NC(=O)[C@H](CCCCN)NC(=O)[C@@H]1CCCN1C(=O)[C@@H](N)CCCNC(=N)N)C(=O)N[C@@H](CCCCN)C(=O)N[C@@H](Cc1cnc[nH]1)C(=O)N[C@@H](CCC(N)=O)C(=O)NCC(=O)N[C@@H](CC(C)C)C(=O)N1CCC[C@H]1C(=O)N[C@@H](CCC(N)=O)C(=O)N[C@@H](CCC(=O)O)C(=O)N[C@H](C(=O)N[C@@H](CC(C)C)C(=O)N[C@@H](CC(N)=O)C(=O)N[C@@H](CCC(=O)O)C(=O)N[C@@H](CC(N)=O)C(=O)N[C@@H](CC(C)C)C(=O)N[C@@H](CC(C)C)C(=O)N[C@@H](CCCNC(=N)N)C(=O)N[C@@H](Cc1ccccc1)C(=O)O)C(C)C [ISRACIDIN] | < 4.44 | > 36.2 µM | – | – |
| CC[C@H](C)[C@H](NC(=O)[C@H](CO)NC(=O)[C@H](CC(C)C)NC(=O)[C@H](Cc1ccccc1)NC(=O)CN)C(=O)N[C@@H](CC(C)C)C(=O)N[C@@H](CCCCN)C(=O)N[C@@H](CCCCN)C(=O)N[C@H](C(=O)N[C@@H](CC(C)C)C(=O)N1CCC[C@H]1C(=O)N[C@@H](CCCCN)C(=O)N[C@H](C(=O)N[C@@H](CCSC)C(=O)N[C@@H](C)C(=O)N[C@@H](Cc1cnc[nH]1)C(=O)N[C@@H](CCSC)C(=O)N[C@@H](CCCCN)C(N)=O)C(C)C)C(C)C [MELECTIN] | – | 7.75 µM | – | – |
| CC[C@H](C)[C@H](NC(=O)[C@H](CCCNC(=N)N)NC(=O)[C@H](CC(C)C)NC(=O)[C@H](CCC(N)=O)NC(=O)[C@H](CCCCN)NC(=O)[C@H](CC(C)C)NC(=O)[C@H](CC(C)C)NC(=O)[C@H](CC(C)C)NC(=O)[C@@H](NC(=O)[C@H](CCCCN)NC(=O)[C@H](CC(=O)O)NC(=O)[C@H](C)NC(=O)[C@@H](NC(=O)[C@H](CCCCN)NC(=O)[C@H](CCCCN)NC(=O)[C@H](CC(=O)O)NC(=O)[C@@H](NC(=O)[C@@H](N)Cc1cnc[nH]1)C(C)C)C(C)C)C(C)C)C(=O)N[C@@H](CCSC)C(=O)N[C@@H](CCCNC(=N)N)C(=O)N[C@@H](CC(C)C)C(=O)N[C@@H](CC(C)C)C(=O)N[C@H](C(=O)N[C@@H](CCCNC(=N)N)C(=O)N[C@@H](CC(C)C)C(=O)O)[C@@H](C)O [SPINIGERIN] | 5.52 | > 33.3 µM | > 10.9 | – |
| Cc1cn([C@H]2C[C@H](N=[N+]=[N-])[C@@H](CO)O2)c(=O)[nH]c1=O [ZIDOVUDINE] | – | > 0.5 µM | – | – |
| H-FFHHIFRGIVHVGKTIHRLVTG-OH [Piscidin 3] | – | 6.9 µM | – | – |
| H-GAWKNFWSSLRKGFYDGEAGRAIRR-OH | < 4.47 | > 34.1 µM | – | – |
| H-GFGKAFHSVSNFAKKHKTA-NH2 [STYELIN A] | < 4.31 | > 48.5 µM | – | – |
| H-GFKDLLKGAAKALVKTVLF-NH2 [Ascaphin-8] | 5.92 | 2.9 µM | 2.4 | – |
| H-GFKRIVQRIKDFLRNLV-NH2 | 6.12 | 10.8 µM | 14.2 | – |
| H-GFLDIIEKIAKSW-OH | 4.98 | > 65.8 µM | > 6.3 | – |
| H-GIFDKLAKEISIW-OH | < 4.18 | > 65.8 µM | – | – |
| H-GIIDIAKKLFESW-OH | 4.70 | > 65.8 µM | > 3.3 | – |
| H-GIWDTIKSMGKVFAGKILQNL-NH2 [Brevinin-2] | 5.78 | 7.42 µM | 4.49 | – |
| H-GIWSDLAEIIKKF-OH | – | > 65.8 µM | – | – |
| H-GKPRPYSPRPTSHPRPIRV-OH [DROSOCIN] | < 4.34 | > 45.5 µM | – | – |
| H-GLADFLNKAVGKVVDFVKS-NH2 [Desertcolin 1] | < 4.30 | > 49.9 µM | – | – |
| H-GLFDIIKKIAESW-OH | 4.93 | 37 µM | 3.2 | – |
| H-GLKKLLGKLLKKLGKLLLK-OH | < 4.32 | 25.1 µM | < 0.5 | Active |
| H-GLLGLLGSVVSHVVPAIVGHF-NH2 [Maculatin 1.3] | 5.40 | 8.02 µM | 2.01 | – |

From ChEMBL document CHEMBL1240406, “Identification of novel human immunodeficiency virus type 1-inhibitory peptides based on the antimicrobial peptide database” (Antimicrob Agents Chemother, 2010)
